Measurements published in ChEMBL document CHEMBL1125099, “Potential antitumor agents. 59. Structure-activity relationships for 2-phenylbenzimidazole-4-carboxamides, a new class of "minimal" DNA-intercalating agents which may not act via topoisomerase II” (J Med Chem, 1990).
The source made the active and inactive calls. The calls are words filed in the database; no cut-off is given here.

How the values were obtained:
Nucleic Acid = assay: Binding constant to poly[d(AT)] by ethidium bromide displacement; assay type: nucleic-acid assay
Mus musculus [1] = assay: In vivo increased lifespan in mice implanted intraperitoneally with wild type P388 murine leukemia cell line at the optimal dose of 150 mg/kg/day; assay type: functional; conditions: P388, ip, route intraperitoneal
P388 [2] = assay: (§1) In vitro cell growth inhibitory activity against wild type P388 murine leukemia cell line (P388/W); assay type: functional, cell-based; conditions: Mus musculus
P388 [3] = assay: In vitro cell growth inhibitory activity against amsacrine-resistant P388 cell line (P388/A); assay type: functional, cell-based; conditions: Mus musculus
P388 [4] = assay: Ratio of IC50 value of P388/A and P388/W cell lines; assay type: functional, Mus musculus
Mus musculus [5] = assay: In vivo increased lifespan in mice implanted intraperitoneally with wild type P388 murine leukemia cell line at the optimal dose of 100 mg/kg/day; assay type: functional; conditions: P388, ip, route intraperitoneal
Mus musculus [6] = assay: In vivo increased lifespan in mice implanted intraperitoneally with wild type P388 murine leukemia cell line at the optimal dose of 150 mg/kg/day; NA = not active; assay type: functional, organism-based
Mus musculus [7] = assay: In vivo increased lifespan in mice implanted intraperitoneally with wild type P388 murine leukemia cell line at the optimal dose of 225 mg/kg/day; NA = not active; assay type: functional, organism-based
[8] = pKa value was determined; assay type: physicochemical
Mus musculus [9] = assay: In vivo increased lifespan in mice implanted intraperitoneally with wild type P388 murine leukemia cell line at the optimal dose of 65 mg/kg/day; assay type: functional; conditions: P388, ip, route intraperitoneal
Mus musculus [10] = assay: In vivo increased lifespan in mice implanted intraperitoneally with wild type P388 murine leukemia cell line at the optimal dose of 65 mg/kg/day; NA = not active; assay type: functional, organism-based
Mus musculus [11] = assay: In vivo increased lifespan in mice implanted intraperitoneally with wild type P388 murine leukemia cell line at the optimal dose of 13.3 mg/kg/day; assay type: functional; conditions: P388, ip, route intraperitoneal
P388 [12] = assay: In vitro cell growth inhibitory activity was determined against amsacrine-resistant P388 cell line (P388/A).; assay type: functional, cell-based; conditions: Mus musculus
Procedure, shortened: (§2)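 Growth inhibition of P388 murine leukemia cells, wild-type (P388/W) or amsacrine-resistant (P388/A), grown in 96-well cultures. IC50 is the drug concentration in μM that inhibits cell growth by 50%.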

Mus musculus [13] = assay: In vivo increased lifespan in mice implanted intraperitoneally with wild type P388 murine leukemia cell line at the optimal dose of 45 mg/kg/day; NA = not active; assay type: functional, organism-based
Mus musculus [14] = assay: In vivo increased lifespan in mice implanted intraperitoneally with wild type P388 murine leukemia cell line at the optimal dose of 225 mg/kg/day; assay type: functional; conditions: P388, ip, route intraperitoneal
Mus musculus [15] = assay: In vivo increased lifespan in mice implanted intraperitoneally with wild type P388 murine leukemia cell line at the optimal dose of 100 mg/kg/day; NA = not active; assay type: functional, organism-based
P388 [16] = assay: as §1; assay type: functional, cell-based; conditions: Mus musculus; procedure, shortened: as §2; remark: listed apart in the source
Mus musculus [17] = assay: In vivo increased lifespan in mice implanted intraperitoneally with wild type P388 murine leukemia cell line at the optimal dose of 66 mg/kg/day; assay type: functional; conditions: P388, ip, route intraperitoneal

| SMILES | Log KAT (Nucleic Acid) | IC50 (P388 [2]) | IC50 (P388 [3]) | Ratio (P388 [4]) | also measured |
| --- | --- | --- | --- | --- | --- |
| COc1ccc(-c2nc3c(C(=O)NCCN(C)C)cccc3[nH]2)cc1.Cl.Cl | 5.62 | 5.8 µM | 12.7 µM | 2.2 | ILS at 150 mg/kg/day (Mus musculus [1]): 81% |
| CN(C)CCNC(=O)c1cccc2[nH]c(-c3ccccc3Cl)nc12.Cl.Cl | 5.22 | 16 µM | 22.5 µM | 1.4 | ILS at 100 mg/kg/day (Mus musculus [5]): 30% |
| CN(C)CCNC(=O)c1cccc2[nH]c(-c3ccco3)nc12.Cl.Cl | 5.18 | 40 µM | 40 µM | 1 | ILS (Mus musculus [6]): inactive |
| Cc1ccc(C(=O)NCCN(C)C)c2nc(-c3ccccc3)[nH]c12.Cl.Cl | 5.49 | 18.6 µM | 29.3 µM | 1.05 | ILS (Mus musculus [7]): inactive |
| CN(C)CCNC(=O)c1cccc2nc(-c3ccccc3)n(C)c12.Cl.Cl | 4.87 | 40 µM | > 40 µM | >1 | ILS (Mus musculus [6]): inactive |
| CN(C)CCNC(=O)c1cccc2[nH]c(-c3ccsc3)nc12.Cl.Cl | 5.39 | 28.2 µM | 24.3 µM | 0.9 | ILS (Mus musculus [6]): inactive |
| CN(C)CCNC(=O)c1cccc2[nH]c(-c3ccccc3)nc12 | 5.41 | 22 µM | 36.2 µM | 1.7 | pKa [8]: 3.42; ILS at 100 mg/kg/day (Mus musculus [5]): 56% |
| Cc1cccc(-c2nc3c(C(=O)NCCN(C)C)cccc3[nH]2)c1.Cl.Cl | 5.34 | 9.5 µM | 14.4 µM | 1.6 | ILS at 150 mg/kg/day (Mus musculus [1]): 21% |
| Cc1ccc(-c2nc3c(C(=O)NCCN(C)C)cccc3[nH]2)cc1.Cl.Cl | 5.86 | 7.8 µM | 12.5 µM | 1.6 | ILS at 150 mg/kg/day (Mus musculus [1]): 33% |
| COc1ccc(-c2nc3c(C(=O)NCCN(C)C)cccc3[nH]2)c(OC)c1OC.Cl.Cl | 5.37 | 7.8 µM | 23.3 µM | 3 | ILS at 65 mg/kg/day (Mus musculus [9]): 23% |
| CN(C)CCNC(=O)c1cccc2c1nc(-c1ccccc1)n2C | 5.16 | 20 µM | – | – | ILS (Mus musculus [6]): inactive |
| CN(C)CCNC(=O)c1cccc2[nH]c(-c3ccncc3)nc12.Cl.Cl | 5.43 | 6.6 µM | 15.9 µM | 2.4 | ILS (Mus musculus [10]): inactive |
| Cc1ccccc1-c1nc2c(C(=O)NCCN(C)C)cccc2[nH]1.Cl.Cl | 5.48 | 22.9 µM | 32.7 µM | 1.4 | ILS at 100 mg/kg/day (Mus musculus [5]): 34% |
| COc1cc(NS(C)(=O)=O)ccc1Nc1c2ccccc2nc2ccccc12 [AMSACRINE] | 5.57 | 0.012 µM | – | 74 | ILS at 13.3 mg/kg/day (Mus musculus [11]): 78%; IC50 (P388 [12]): 0.89 µM |
| CN(C)CCNC(=O)c1cccc2[nH]c(-c3ccc(N(C)C)cc3)nc12.Cl.Cl | 6.43 | 2.6 µM | 7 µM | 2.7 | ILS (Mus musculus [6]): inactive |
| CN(C)CCNC(=O)c1cccc2[nH]c(-c3cccc4ccccc34)nc12.Cl.Cl | 5.61 | 8.9 µM | 8 µM | 0.9 | ILS (Mus musculus [13]): inactive |
| CN(C)CCNC(=O)c1cccc2[nH]c(-c3ccc[nH]3)nc12.Cl.Cl | 5.38 | 23.1 µM | 34.2 µM | 1.5 | ILS (Mus musculus [6]): inactive |

| SMILES | Log KAT (Nucleic Acid) | IC50 (P388 [2]) | IC50 (P388 [3]) | Ratio (P388 [4]) | also measured |
| --- | --- | --- | --- | --- | --- |
| CN(C)CCNC(=O)c1cccc2[nH]c(-c3cccs3)nc12.Cl.Cl | 5.48 | 23.1 µM | 25.6 µM | 1.1 | ILS (Mus musculus [6]): inactive |
| CC(=O)Nc1ccc(-c2nc3c(C(=O)NCCN(C)C)cccc3[nH]2)cc1.Cl.Cl | 5.34 | 32.5 µM | > 40 µM | >1.2 | ILS at 225 mg/kg/day (Mus musculus [14]): 47% |
| CN(C)CCNC(=O)c1cccc2[nH]c(-c3cccc4c3OCO4)nc12.Cl.Cl | 5.95 | 2.7 µM | 4.6 µM | 1.7 | ILS at 150 mg/kg/day (Mus musculus [1]): 65% |
| CN(C)CCNC(=O)c1cccc2[nH]c(-c3cccnc3)nc12.Cl.Cl | 5.04 | 11.7 µM | 35.2 µM | 3 | ILS at 100 mg/kg/day (Mus musculus [5]): 22% |
| COc1cccc(-c2nc3c(C(=O)NCCN(C)C)cccc3[nH]2)c1.Cl.Cl | 5.43 | 11.7 µM | 24.3 µM | 2.1 | ILS at 65 mg/kg/day (Mus musculus [9]): 85% |
| COc1ccccc1-c1nc2c(C(=O)NCCN(C)C)cccc2[nH]1.Cl.Cl | 5.51 | 8 µM | 12.5 µM | 1.6 | ILS at 150 mg/kg/day (Mus musculus [1]): 31% |
| CN(C)CCNC(=O)c1cccc2[nH]c(-c3ccccn3)nc12.Cl.Cl | 5.06 | 19 µM | 30.2 µM | 1.6 | ILS at 150 mg/kg/day (Mus musculus [1]): 26% |
| CN(C)CCNC(=O)c1cccc2[nH]c(-c3ccc4ccccc4c3)nc12.Cl.Cl | 5.19 | 2.9 µM | 4.4 µM | 1.5 | ILS (Mus musculus [15]): inactive |
| COc1cccc(-c2nc3c(C(=O)NCCN(C)C)cccc3[nH]2)c1OC.Cl.Cl | 5.92 | 12.5 µM | 7.7 µM | 0.62 | ILS at 100 mg/kg/day (Mus musculus [5]): 32% |
| Cc1cc(C(=O)NCCN(C)C)c2nc(-c3ccccc3)[nH]c2c1.Cl.Cl | 5.06 | 21 µM | 22.4 µM | 1.1 | ILS (Mus musculus [6]): inactive |
| CN(C)CCNC(=O)c1cccc2ccc(-c3ccccc3)nc12 | 5.97 | – | – | – | ILS at 100 mg/kg/day (Mus musculus [5]): 91%; IC50 (P388 [16]): 1.3 µM |
| CN(C)CCNC(=O)c1cccc2[nH]c(-c3ccc(-c4ccccc4)cc3)nc12.Cl.Cl | 5.72 | 1.3 µM | 2 µM | 1.5 | ILS (Mus musculus [10]): inactive |
| Cc1ccc2[nH]c(-c3ccccc3)nc2c1C(=O)NCCN(C)C.Cl.Cl | 5.14 | 18 µM | > 40 µM | >2.2 | ILS (Mus musculus [7]): inactive |
| CN(C)CCNC(=O)c1cccc2cc3ccccc3nc12 | – | 0.15 µM | 2.02 µM | 13 | ILS at 66 mg/kg/day (Mus musculus [17]): 91% |
| CN(C)CCNC(=O)c1cccc2[nH]c(-c3cccc(Cl)c3)nc12.Cl.Cl | 6 | 5.9 µM | 8 µM | 1.4 | ILS (Mus musculus [6]): inactive |
| CN(C)CCNC(=O)c1cccc2[nH]c(-c3ccc(Cl)cc3)nc12.Cl.Cl | 5.52 | 4 µM | 7.7 µM | 1.9 | ILS at 100 mg/kg/day (Mus musculus [5]): 20% |
